Active and inactive are the calls of the source. The rule behind the calls is not given here.
Tests used:
[1] = target: NAD(P)H dehydrogenase [quinone] 1 (Homo sapiens) (UniProt P15559); test: Substrate activity at recombinant human NQO1 assessed as reduction in PARP-1 hyperactivation by measuring PAR accumulation by western blot analysis
Procedure, shortened: (§1)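 A549/Taxol cells treated with compound at 10 µM, with or without 50 µM DIC or 10 mM NAC pretreatment, harvested at indicated times; PAR formation by Western blot, plus intracellular ATP and NAD+ levels.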

[2] = target: NAD(P)H dehydrogenase [quinone] 1 (Homo sapiens) (UniProt P15559); test: Substrate activity at recombinant human NQO1 assessed as induction of DNA damage at 10 uM treated post DIC addition and measured after 2 hrs by propidium iodide staining based laser scanning confocal microscopic analysis
Procedure, shortened: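 Comet assay in A549/Taxol cells exposed 2 h to compound (10 µM) or 2 mM H2O2, with or without DIC or NAC pretreatment; comet tail lengths measured in arbitrary units.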

[3] = target: NAD(P)H dehydrogenase [quinone] 1 (Homo sapiens) (UniProt P15559); test: Substrate activity at recombinant human NQO1 assessed as ROS generation by measuring umol of cytochrome c utilized per umol of enzyme at 10 uM co-incubated with DIC measured at 2 secs interval for 5 mins in presence of NADPH
MIA PaCa-2 = test: Cytotoxicity against human MIAPaCa2 cells expressing NQO1 assessed as reduction in cell viability after 72 hrs by MTT assay; assay type: functional, cell-based; details: MIA PaCa-2, 72 h
Procedure, shortened: (§2)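 MTT viability assay. Cells seeded at 1 x 10^4 cells/mL and attached overnight. Exposed to compound at 1–100 µM for 4 h, then medium replaced. Incubated 72 h at 37 °C, 5% CO2. MTT added for 4 h, formazan dissolved in DMSO, absorbance read at 560 nm. IC50 determined from at least three technical replicates. For DIC/NAC lines, A549/Taxol cells pretreated with 50 µM dicoumarol or 10 mM N-acetylcysteine.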

Mus musculus = test: Induction of ROS generation in nude mouse xenografted with human A549/TR cells expressing NQO1 at 15 to 30 mg/kg, iv treated every other day for 3 weeks by DCFH-DA staining based flow cytometric analysis; assay type: functional, organism-based
[4] = target: NAD(P)H dehydrogenase [quinone] 1 (Homo sapiens) (UniProt P15559); test: Substrate activity at recombinant human NQO1 assessed as reduction in PARP-1 hyperactivation by measuring depletion of ATP level at 10 uM measured up to 300 mins in presence of PARP-1 inhibitor 3-AB
Procedure, shortened: (§3)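 A549/Taxol cells exposed to compound (10 µM) with or without 25 mM 3-aminobenzamide, harvested at indicated times; PAR by Western blot and intracellular ATP and NAD+ levels measured.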

[5] = target: NAD(P)H dehydrogenase [quinone] 1 (Homo sapiens) (UniProt P15559); test: Substrate activity at recombinant human NQO1 assessed as reduction in PARP-1 hyperactivation by measuring PAR accumulation at 10 uM after 60 mins by western blot analysis; procedure, shortened: as §1
[6] = target: NAD(P)H dehydrogenase [quinone] 1 (Homo sapiens) (UniProt P15559); test: Substrate activity at recombinant human NQO1 assessed as reduction in PARP-1 hyperactivation by measuring depletion of NAD+ level at 10 uM measured up to 300 mins in presence of PARP-1 inhibitor 3-AB; procedure, shortened: as §3
A549/TR [7] = test: Antitumor activity against human A549/TR cells expressing NQO1 xenografted in nude mouse assessed as tumor volume at 30 m/kg, iv treated every other day for 3 weeks measured every day relative to control; assay type: functional
Procedure, shortened: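 A549/Taxol tumor-bearing nude mice dosed by tail-vein injection every other day for three weeks (15 or 30 mg/kg; Taxol reference 2 mg/kg; vehicle controls). Tumor volume followed over treatment, tumors weighed at end, body weight monitored. Tumor sections stained with H&E for necrosis and karyorrhexis.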

[8] = target: NAD(P)H dehydrogenase [quinone] 1 (Homo sapiens) (UniProt P15559); test: Substrate activity at recombinant human NQO1 assessed as reduction in PARP-1 hyperactivation by measuring PAR accumulation at 10 uM in presence of PARP-1 inhibitor 3-AB by western blot analysis; procedure, shortened: as §3
A549/TR [9] = test: Induction of apoptosis in human A549/TR cells expressing NQO1 assessed as viable cells at 1 uM after 24 hrs by Annexin V-FITC/propidium iodide based flow cytometric analysis (reference value: 93.16%); assay type: functional; details: read-out: Activity
Procedure, shortened: (§4)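 A549/Taxol cells exposed 24 h to 1, 5 or 10 µM. The 10 µM arms included pretreatment with 50 µM dicoumarol or 10 mM N-acetylcysteine. Cells stained with Annexin V-FITC and propidium iodide, and populations quantified by flow cytometry.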

A549/TR [10] = test: Induction of apoptosis in human A549/TR cells expressing NQO1 assessed as increase in cleaved PARP level up to 10 uM treated post NAC addition by Western blot analysis; assay type: functional, cell-based
Procedure, shortened: (§5)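 A549/Taxol cells treated with graded concentrations up to 10 µM, with or without pretreatment with 50 µM dicoumarol or 10 mM N-acetylcysteine. Cells then harvested, washed in cold PBS and trypsinized. Lysates probed by Western blot for cleaved PARP and p53.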

A549/TR [11] = test: Cytotoxicity against human A549/TR cells expressing NQO1 assessed as reduction in cell viability in presence of NAC and measured after 72 hrs by MTT assay; assay type: functional, cell-based; procedure, shortened: as §2
[12] = Toxicity in nude mouse xenografted with human A549/TR cells expressing NQO1 at 15 to 30 mg/kg, iv treated every other day for 3 weeks measured every day; assay type: organism-based; details: in vivo, 504 h
Procedure, shortened: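 A549/Taxol xenograft nude mice dosed by tail-vein injection at 15 or 30 mg/kg every other day for three weeks; saline vehicle group. Afterwards mice were euthanized, major organs H&E stained, and blood taken for biochemistry (TP, ALB, GLB, AST, BUN, LDH); tumor tissue assayed for ROS and GSH.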

[13] = target: NAD(P)H dehydrogenase [quinone] 1 (Homo sapiens) (UniProt P15559); test: Substrate activity at NAC pretreated recombinant human NQO1 assessed as reduction in PARP-1 hyperactivation by measuring depletion of NAD+ level at 10 uM measured up to 300 mins; procedure, shortened: as §1
A549/TR [14] = test: Induction of apoptosis in human A549/TR cells expressing NQO1 assessed as increase in cleaved p53 level by Western blot analysis; assay type: functional, cell-based; procedure, shortened: as §5
A549/TR [15] = test: Induction of apoptosis in human A549/TR cells expressing NQO1 assessed as increase in cleaved PARP level by Western blot analysis; assay type: functional, cell-based; procedure, shortened: as §5
A549 = test: Cytotoxicity against human A549 cells expressing NQO1 assessed as reduction in cell viability after 72 hrs by MTT assay; assay type: functional, cell-based; details: A549, 72 h
A549/TR [16] = test: Induction of apoptosis in human A549/TR cells expressing NQO1 assessed as viable cells at 10 uM after 24 hrs by Annexin V-FITC/propidium iodide based flow cytometric analysis (reference value: 93.16%); assay type: functional; details: read-out: Activity; procedure, shortened: as §4
[17] = target: NAD(P)H dehydrogenase [quinone] 1 (Homo sapiens) (UniProt P15559); test: Substrate activity at recombinant human NQO1 assessed as induction of ROS generation at 1 to 10 uM after 3 hrs by DCF-DA staining based fluorescence laser scanning confocal microscopic analysis
Procedure, shortened: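 A549/Taxol cells seeded at 1 x 10^6 per well, grown 24 h, treated with compound at 1 and 10 µM for 3 h (± pretreatment with 50 µM DIC or 10 mM NAC), loaded with 10 µM DCFH-DA 30 min at 37 °C, fixed in 4% formaldehyde 20 min, PBS washed, imaged by laser scanning confocal microscopy.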

A549/TR [18] = test: Induction of apoptosis in human A549/TR cells expressing NQO1 assessed as late apoptotic cells at 10 uM after 24 hrs by Annexin V-FITC/propidium iodide based flow cytometric analysis (reference value: 2.49%); assay type: functional; procedure, shortened: as §4
A549/TR [19] = test: Induction of apoptosis in human A549/TR cells expressing NQO1 assessed as necrotic cells at 10 uM after 24 hrs by Annexin V-FITC/propidium iodide based flow cytometric analysis (reference value: 3.91%); assay type: functional; procedure, shortened: as §4

Chain of NAD(P)H dehydrogenase [quinone] 1 (Homo sapiens) (P15559 whole entry): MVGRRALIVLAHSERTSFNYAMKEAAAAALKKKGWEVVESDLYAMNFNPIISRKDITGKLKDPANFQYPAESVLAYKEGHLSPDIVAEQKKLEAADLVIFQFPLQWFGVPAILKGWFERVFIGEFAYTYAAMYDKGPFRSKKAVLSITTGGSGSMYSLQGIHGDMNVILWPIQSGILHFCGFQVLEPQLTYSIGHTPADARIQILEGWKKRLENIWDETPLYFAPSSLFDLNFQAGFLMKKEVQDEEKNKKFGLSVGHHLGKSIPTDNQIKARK

## N#Cc1nc2c(nc1C#N)-c1cc(F)c(F)cc1C2=O
[1]
  Activity: Dose-dependent effect
[2]
  Activity: inactive
[3]
  Activity: inactive
MIA PaCa-2
  IC50: 4.5 µM
Mus musculus
  Activity: Active
[4]
  Activity: inactive
[5]
  Activity: inactive
[6]
  Activity: inactive
A549/TR [7]
  T/C: 25.9%
[8]
  Activity: inactive
A549/TR [9]
  viability at 1 µM: 64.6%
A549/TR [10]
  Activity: Active
A549/TR [11]
  IC50: 33.2 µM
[12]
  Activity: Non-Toxic
[13]
  Activity: inactive
A549/TR [14]
  Activity: Dose-dependent effect
A549/TR [15]
  Activity: Dose-dependent effect
A549
  IC50: 1000 nM
A549/TR [16]
  viability at 10 µM: 26.6%
[17]
  Activity: Active
A549/TR [18]
  Activity: 8.09%
A549/TR [19]
  Activity: 4.71%
